Assay results from ChEMBL document CHEMBL4219029, “Impact of Target Warhead and Linkage Vector on Inducing Protein Degradation: Comparison of Bromodomain and Extra-Terminal (BET) Degraders Derived from Triazolodiazepine (JQ1) and Tetrahydroquinoline (I-BET726) BET Inhibitor Scaffolds” (J Med Chem, 2018).
The source made the active and inactive calls. The calls are words filed in the database; no cut-off is given here.

Assays:
[1] = molecular target: von Hippel-Lindau disease tumor suppressor/Bromodomain-containing protein 2/Elongin-B/Elongin-C (Homo sapiens, UniProt P25440+P40337+Q15369+Q15370); experiment: (§1) Induction of interaction of N-terminal His6-tagged recombinant human VHL (54 to 213 residues)/elongin C (17 to 112 residues)/elongin B (1 to 104 residues) co-expressed in Escherichia coli BL21 (DE3) with recombinant human Brd2 BD1 assessed as VCB/BRD2/compound ternary complex formation by isothermal titration calorimetry-based assay
[2] = molecular target: T1, von Hippel-Lindau disease tumor suppressor/Bromodomain-containing protein 4 (Homo sapiens, UniProt O60885+P40337); experiment: Proteolysis targeting chimera activity in human HeLa cells assessed as induction of VCB-mediated delivery of BRD4 short isoform for protein degradation by proteasome by measuring drug level causing 50% cellular protein depletion incubated for 24 hrs by Western blotting method; type: cell-based
[3] = molecular target: T1, von Hippel-Lindau disease tumor suppressor/Bromodomain-containing protein 4; experiment: Proteolysis targeting chimera activity in human HeLa cells assessed as induction of VCB-mediated delivery of BRD4 long isoform for protein degradation by proteasome by measuring drug level causing 50% cellular protein depletion incubated for 24 hrs by Western blotting method; type: cell-based
[4] = molecular target: T2, von Hippel-Lindau disease tumor suppressor/Bromodomain-containing protein 3/Elongin-B/Elongin-C (Homo sapiens, UniProt Q15059+P40337+Q15370+Q15369); experiment: Proteolysis targeting chimera activity in human HeLa cells assessed as induction of VCB-mediated delivery of BRD3 for protein degradation by proteasome at 1 to 10 uM incubated for 24 hrs by Western blotting method; type: cell-based
Outline: (§2)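 HeLa cells seeded at 3 × 10^5 per well and treated the next day for 24 h. Lysed in RIPA buffer with protease inhibitors, Benzonase and 0.5 mM MgCl2, then immunoblotted. Bands normalized to β-actin and quantified against DMSO control. Dmax is the largest depletion across concentrations. Two biological replicates.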

[5] = molecular target: Von Hippel-Lindau disease tumor suppressor/Elongin B/Elongin C (Homo sapiens, UniProt P40337); experiment: Binding affinity to N-terminal His6-tagged recombinant human VHL (54 to 213 residues)/elongin C (17 to 112 residues)/elongin B (1 to 104 residues) expressed in Escherichia coli BL21 (DE3) assessed as compound binary complex formation by isothermal titration calorimetry-based assay
[6] = molecular target: Bromodomain-containing protein 4 (Homo sapiens, UniProt O60885); experiment: Binding affinity to N-terminal His6-tagged recombinant human Brd4 BD2 expressed in Escherichia coli BL21 (DE3) assessed as compound binary complex formation by isothermal titration calorimetry-based assay
Outline: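 ITC at 25 °C, stirred, in 20 mM Bis-Tris propane, 150 mM NaCl, 1 mM TCEP, pH 7.4, with 0.2% or 3% DMSO depending on scaffold. Bromodomain titrated into PROTAC (20 μM in cell, halved for poorly soluble compounds) over 19 injections. Single-binding-site fit gave n, Kd and ΔH.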

[7] = molecular target: T1, von Hippel-Lindau disease tumor suppressor/Bromodomain-containing protein 4; experiment: Proteolysis targeting chimera activity in human HeLa cells assessed as induction of VCB-mediated delivery of BRD4 long isoform for protein degradation by proteasome at 1 to 10 uM incubated for 6 hrs by Western blotting method; type: cell-based
Outline: (§3)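 HeLa cells seeded at 3 × 10^5 per well and treated the next day for 6 h. RIPA lysates (protease inhibitors, Benzonase, 0.5 mM MgCl2) immunoblotted. Band intensities normalized to β-actin and expressed relative to DMSO vehicle.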

HL-60 = experiment: Antiproliferative activity against human HL60 cells after 48 hrs by CellTiter-Glo luminescent cell viability assay; type: functional, cell-based; settings: HL-60, 48 h
Outline: (§4)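 Cells in RPMI with 10% FBS, L-glutamine, penicillin and streptomycin at 37 °C, 5% CO2. Seeded at 3 × 10^5 per mL and exposed to a range of compound concentrations or 0.05% DMSO for 48 h. Viability read by CellTiter-Glo luminescence. EC50 from curve fitting; errors reflect fit quality.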

[8] = molecular target: T3, von Hippel-Lindau disease tumor suppressor/Bromodomain-containing protein 2/Elongin-B/Elongin-C (Homo sapiens) (UniProt P25440+P40337+Q15370+Q15369); experiment: Proteolysis targeting chimera activity in human HeLa cells assessed as induction of VCB-mediated delivery of BRD2 for protein degradation by proteasome at 1 to 10 uM incubated for 24 hrs by Western blotting method; type: cell-based; outline: as §2
[9] = molecular target: T1, von Hippel-Lindau disease tumor suppressor/Bromodomain-containing protein 4; experiment: Proteolysis targeting chimera activity in human HeLa cells assessed as induction of VCB-mediated delivery of BRD4 short isoform for protein degradation by proteasome at 1 to 10 uM incubated for 6 hrs by Western blotting method; type: cell-based; outline: as §3
[10] = molecular target: von Hippel-Lindau disease tumor suppressor/Bromodomain-containing protein 4/Elongin-B/Elongin-C (Homo sapiens, UniProt O60885+P40337+Q15369+Q15370); experiment: as §1, with “Brd4 BD2” for “Brd2 BD1”, “VCB/BRD4/compound” for “VCB/BRD2/compound”
[11] = molecular target: T3, von Hippel-Lindau disease tumor suppressor/Bromodomain-containing protein 2/Elongin-B/Elongin-C (Homo sapiens); experiment: Proteolysis targeting chimera activity in human HeLa cells assessed as induction of VCB-mediated delivery of BRD2 for protein degradation by proteasome at 1 to 10 uM incubated for 6 hrs by Western blotting method; type: cell-based; outline: as §3
[12] = molecular target: T1, von Hippel-Lindau disease tumor suppressor/Bromodomain-containing protein 4; experiment: Proteolysis targeting chimera activity in human HeLa cells assessed as induction of VCB-mediated delivery of BRD4 short isoform for protein degradation by proteasome at 1 to 10 uM incubated for 24 hrs by Western blotting method; type: cell-based; outline: as §2
[13] = molecular target: T2, von Hippel-Lindau disease tumor suppressor/Bromodomain-containing protein 3/Elongin-B/Elongin-C; experiment: Proteolysis targeting chimera activity in human HeLa cells assessed as induction of VCB-mediated delivery of BRD3 for protein degradation by proteasome at 1 to 10 uM incubated for 6 hrs by Western blotting method; type: cell-based; outline: as §3
MV4-11 = experiment: Antiproliferative activity against human MV4-11 cells after 48 hrs by CellTiter-Glo luminescent cell viability assay; type: functional, cell-based; settings: MV4-11, 48 h; outline: as §4
[14] = molecular target: T2, von Hippel-Lindau disease tumor suppressor/Bromodomain-containing protein 3/Elongin-B/Elongin-C; experiment: Proteolysis targeting chimera activity in human HeLa cells assessed as induction of VCB-mediated delivery of BRD3 for protein degradation by proteasome by measuring drug level causing 50% cellular protein depletion incubated for 24 hrs by Western blotting method; type: cell-based
[15] = molecular target: T1, von Hippel-Lindau disease tumor suppressor/Bromodomain-containing protein 4; experiment: Proteolysis targeting chimera activity in human HeLa cells assessed as induction of VCB-mediated delivery of BRD4 long isoform for protein degradation by proteasome at 1 to 10 uM incubated for 24 hrs by Western blotting method; type: cell-based; outline: as §2

For `CC(=O)N1c2ccc(-c3ccc(C(=O)NCCOCCOCCOCCOCC(=O)N[C@H](C(=O)N4C[C@H](O)C[C@H]4C(=O)NCc4ccc(-c5scnc5C)cc4)C(C)(C)C)cc3)cc2[C@H](Nc2ccc(Cl)cc2)C[C@@H]1C`, the Kd [1] was 0.33 µM, the Activity [2] was “Dose-dependent effect” and the pDC50 [2] was 8.1. The Activity [3] was “Dose-dependent effect”, the pDC50 [3] was 7.5 and the Activity [4] was “inactive”. For the same compound, the Kd [5] was 0.109 µM, the Kd [6] was 0.008 µM and the Activity [7] was “inactive”. The EC50 (HL-60) was 0.427 µM, the Emax (HL-60) was 98.3% and the Activity [8] was “inactive”. For the same compound, the Activity [9] was “inactive”, the Kd [10] was 0.183 µM and the Activity [11] was “inactive”. The Activity [12] was “inactive”, the Activity [13] was “inactive” and the EC50 (MV4-11) was 0.0832 µM. For the same compound, the Emax (MV4-11) was 96.4%, the Activity [14] was “Dose-dependent effect” and the pDC50 [14] was 7.7. For the same compound, the Activity [15] was “inactive”.
`Cc1ncsc1-c1ccc(CNC(=O)[C@@H]2C[C@@H](O)CN2C(=O)[C@@H](NC(=O)COCCOCCOCCNC(=O)C[C@@H]2N=C(c3ccc(Cl)cc3)c3c(sc(C)c3C)-n3c(C)nnc32)C(C)(C)C)cc1` was tested, and the EC50 (HL-60) was 0.219 µM, the Emax (HL-60) was 92% and the EC50 (MV4-11) was 0.0269 µM.
Work on `Cc1ncsc1-c1ccc(CNC(=O)[C@@H]2C[C@@H](O)CN2C(=O)[C@@H](NC(=O)COCCOCCOCCOCCNC(=O)C[C@@H]2N=C(c3ccc(Cl)cc3)c3c(sc(C)c3C)-n3c(C)nnc32)C(C)(C)C)cc1` yielded a pDC50 [2] of 8.4, a Kd [6] of 0.027 µM and an EC50 (HL-60) of 1.26 µM. It also gave an Emax (HL-60) of 91.7%, a Kd [10] of 0.015 µM and an Emax (MV4-11) of 95.2%.
Work on `Cc1ncsc1-c1ccc(CNC(=O)[C@@H]2C[C@@H](O)CN2C(=O)[C@@H](NC(=O)COCCOCCNC(=O)C[C@@H]2N=C(c3ccc(Cl)cc3)c3c(sc(C)c3C)-n3c(C)nnc32)C(C)(C)C)cc1` yielded a Kd [6] of 0.017 µM, an EC50 (HL-60) of 1.45 µM and an Emax (HL-60) of 91.4%. It also gave a Kd [10] of 0.026 µM, an EC50 (MV4-11) of 0.178 µM and an Emax (MV4-11) of 91.4%.
`CC(=O)N1c2ccc(-c3ccc(C(=O)NCCOCCOCC(=O)N[C@H](C(=O)N4C[C@H](O)C[C@H]4C(=O)NCc4ccc(-c5scnc5C)cc4)C(C)(C)C)cc3)cc2[C@H](Nc2ccc(Cl)cc2)C[C@@H]1C` was tested, and the pDC50 [2] was 6.9, the pDC50 [3] was 6.7 and the Kd [5] was 0.116 µM. It also gave a Kd [6] of 0.003 µM, an EC50 (HL-60) of 0.676 µM and an Emax (HL-60) of 96.6%. The Kd [10] was 0.781 µM, the EC50 (MV4-11) was 0.575 µM and the Emax (MV4-11) was 88.1%. The pDC50 [14] was 6.8.
In the case of `Cc1sc2c(c1C)C(c1ccc(Cl)cc1)=N[C@@H](CC(=O)Nc1ccc(OCCOCCOCCOCCNc3cccc4c3C(=O)N(C3CCC(=O)NC3=O)C4=O)cc1)c1nnc(C)n1-2` (stereo not given in full), the Emax (HL-60) is reported as 88%.
`CC(=O)N1c2ccc(-c3ccc(C(=O)O)cc3)cc2[C@H](Nc2ccc(Cl)cc2)C[C@@H]1C` was tested, and the Emax (HL-60) was 82.4% and the Emax (MV4-11) was 73.3%.
